Assay results from PubChem BioAssay.
Active and inactive are the calls of the source.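 How the source made its calls, unless noted: active means NADPH fluorescence slope more negative than the mean of all samples by about 3 SD, 99.7% confidence; inactive means the rest.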

What was measured:
[1] = inhibitors of TNFa-induced NFkB p65 translocation, primary screen, imaging, HUVEC, MLSMR starter and 10KST1 sets (AID 438;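 active means inhibition above 20% together with a positive visual image hit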;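 further: compound added about 3h40 before a 20 min TNFalpha stimulation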;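 on inhibition: signal is the nuclear over cytoplasmic p65 intensity ratio per well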); conditions: HUVEC TNFa-induced p65 nuclear translocation; cell count: measured here: nuclei count (cytotoxicity indicator), at 2.08 µM; inhibition: at 2 µM, stronger effect = higher value, 0% TNFa-plus-vehicle, 100% no-TNFa wells
[2] = endothelial E-selectin expression blockers – imaging, HUVEC, immunofluorescence, MLSMR starter and 10KST1 sets, primary screen (AID 487;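 active means visually confirmed hit in the image check and inhibition above 20%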;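 on inhibition: signal is fraction of cell area covered by stained E-selectin grains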;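 on nuclei count: 100% = median nuclei count of all wells on the same plate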); conditions: HUVEC TNFalpha-induced E-selectin immunofluorescence imaging, at 2 µM; inhibition: stronger effect = higher value; nuclei count: measured here: cell number, toxicity
[3] = Primary imaging screen for DUSP6 inhibitors that restore phospho-Erk in transfected HeLa cells, chemical complementation (AID 609;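 active means compounds giving at least 50% inhibition in the cell-based MKP-3 phosphatase rescue imaging test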;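 on inhibition: phospho-Erk level distribution per well compared with pooled transfected vehicle control wells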); conditions: HeLa MKP-3 transfected, phospho-Erk imaging KS statistic, at 10 µM, cells stimulated with TPA for 15 min
[4] = biological target: Dual specificity protein phosphatase 6 (Homo sapiens) (UniProt Q16828); test: as above; conditions: HeLa MKP-3 transfected, phospho-Erk imaging KS statistic; at 10 µM; stronger effect = higher value; cells stimulated with TPA for 15 min
[5] = biological target: Voltage-gated potassium channel subunit beta-2 (Rattus norvegicus) (UniProt P62483); test: inhibitors of rat Kvbeta2 reductase activity – biochemical, NADPH fluorescence, primary screen (AID 622;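 active means fluorescence slope higher than the sample average by over 3 SD, cut at about -0.22 in these data, passing the limit was not always enough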;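 further: slope of raw intensity against log time taken from 70 to 1610 s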); conditions: recombinant KvBeta, 4-cyanobenzaldehyde reduction, at 10 µM, stronger effect = higher value
[6] = biological target: Voltage-gated potassium channel subunit beta-2 (Rattus norvegicus) (UniProt P62483); test: enhancers of rat Kvbeta2 NADPH turnover – biochemical, NADPH fluorescence, primary screen (AID 623); conditions: Recombinant KvBeta, NADPH fluorescence decrease slope, 10 min; at 10 µM; stronger effect = lower value;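 further: fluorescence intensity change per second fitted from 20 to 320 s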
[7] = biological target: Muscarinic acetylcholine receptor M4 (Homo sapiens) (UniProt P08173); test: M4-linked GIRK flux change, two-sided – cell-based, HEK293 M4/GIRK, thallium flux, BTC-AM, M4 allosteric agonist project, primary screen (AID 625;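 active means fluorescence slope after compound addition differing from the mean of all tested samples at 99.7% confidence, mostly higher but some lower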;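 further: thallium influx through GIRK channels coupled to M4 in HEK293 cells with BTC-AM dye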); conditions: at 10 µM, actives lie on both sides
Summary of the method: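 assay system = HEK293 cells with M4 receptor and GIRK channels | medium = pH 7.3 thallium assay buffer | doses = 10 µM final, single point | timing = cells overnight at 37 °C, BTC-AM loading 1 h, reads 2 min total | signal = BTC-AM fluorescence, 1 Hz kinetic reads | read-out = post-addition slope, 15–24 s, of baseline-normalized fluorescence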

[8] = inhibitors of larval lipid processing in zebrafish, primary screen, whole organism, PED6 fluorescence, gall bladder and intestine (AID 686;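 active means a full or partial loss of lipid-probe fluorescence in the fish gall bladder, intestine or both, judged by eye; inactive means no fluorescence loss, or compound toxic to the fish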;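 further: larvae 5 to 7 days old with five fish per well; signal comes from phospholipase A2 cleavage of quenched PED6 carried via bile; overnight exposure to compound and PED6 before scoring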); conditions: Zebrafish larvae PED6 lipid processing, fluorescence scoring; screened at 20 µM (by protocol)
Summary of the method: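 Also added: quenched phospholipase substrate PED6, 100 nM final, ingested by larvae; System: zebrafish larvae, 5-7 d; Quantity: 5 larvae per well; Compound: 20 µM single dose; Schedule: overnight compound and PED6 incubation; Read-out: visual per-well fluorescence inhibition score; Measured by: By-eye fluorescence microscopy; Medium: E3.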

[9] = loss of swimming-algae plug formation – whole organism, Chlamydomonas reinhardtii, WT vs cilia-less mutant, absorbance, 96-well, primary screen (AID 463189;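 active means inhibition at or above 50% relative to wild type and mutant plate controls; inactive means inhibition below 50%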;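 further: 0% = wild type cc124 cells in DMSO and 100% = ciliumless bld1 mutant cells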); conditions: Chlamydomonas reinhardtii gravitaxis, OD600 absorbance, 2 days; at 10 µM; stronger effect = higher value
[10] = measured here: cell density z-score
[11] = measured here: nuclear c-Myc green intensity z-score
[12] = measured here: nuclear pErk red intensity z-score, stronger effect = higher value

Chain of Voltage-gated potassium channel subunit beta-2 (Rattus norvegicus) (P62483 whole entry, looked up): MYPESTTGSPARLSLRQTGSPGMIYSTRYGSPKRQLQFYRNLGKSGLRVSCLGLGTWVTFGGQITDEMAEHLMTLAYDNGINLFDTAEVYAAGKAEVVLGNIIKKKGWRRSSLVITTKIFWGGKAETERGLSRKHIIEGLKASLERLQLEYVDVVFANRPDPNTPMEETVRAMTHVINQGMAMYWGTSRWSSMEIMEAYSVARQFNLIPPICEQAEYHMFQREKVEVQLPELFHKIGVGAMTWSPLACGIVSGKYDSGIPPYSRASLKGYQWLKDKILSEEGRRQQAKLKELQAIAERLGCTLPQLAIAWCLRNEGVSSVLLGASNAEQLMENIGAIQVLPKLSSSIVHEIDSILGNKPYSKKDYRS
Chain of Muscarinic acetylcholine receptor M4 (Homo sapiens) (P08173 whole entry, looked up): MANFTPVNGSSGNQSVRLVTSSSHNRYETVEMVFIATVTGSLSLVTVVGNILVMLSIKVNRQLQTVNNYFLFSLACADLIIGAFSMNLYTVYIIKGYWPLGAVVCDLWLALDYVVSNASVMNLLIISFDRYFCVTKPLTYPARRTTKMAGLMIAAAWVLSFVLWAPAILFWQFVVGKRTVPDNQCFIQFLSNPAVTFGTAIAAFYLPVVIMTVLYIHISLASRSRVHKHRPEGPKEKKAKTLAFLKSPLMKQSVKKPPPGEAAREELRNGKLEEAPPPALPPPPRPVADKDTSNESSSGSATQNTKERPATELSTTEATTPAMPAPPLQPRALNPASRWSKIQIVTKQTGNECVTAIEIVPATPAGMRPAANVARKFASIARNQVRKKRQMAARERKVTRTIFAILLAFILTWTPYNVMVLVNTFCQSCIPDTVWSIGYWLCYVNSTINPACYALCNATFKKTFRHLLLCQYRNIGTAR
Chain of Dual specificity protein phosphatase 6 (Homo sapiens) (Q16828 whole entry, looked up): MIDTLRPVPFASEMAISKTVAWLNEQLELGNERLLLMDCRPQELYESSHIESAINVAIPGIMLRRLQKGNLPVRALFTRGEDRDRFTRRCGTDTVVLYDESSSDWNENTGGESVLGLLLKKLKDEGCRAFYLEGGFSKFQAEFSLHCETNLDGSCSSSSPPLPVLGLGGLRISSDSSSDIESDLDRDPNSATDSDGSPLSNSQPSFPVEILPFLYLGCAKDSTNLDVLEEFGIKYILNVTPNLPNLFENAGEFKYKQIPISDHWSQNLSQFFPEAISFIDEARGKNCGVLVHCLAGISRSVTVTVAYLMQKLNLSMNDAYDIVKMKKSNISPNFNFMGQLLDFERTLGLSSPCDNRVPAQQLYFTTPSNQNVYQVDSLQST

Row | Compound | cell count [1] | inhibition [1] | inhibition [2] | nuclei count [2] | z-score [3, 10] | z-score [3, 11] | z-score [3, 12] | inhibition [4] | fluorescence slope [5] | NADPH fluorescence slope [6] | fluorescence slope [7] | outcome [8] | inhibition [9]
1 | CCCCCSc1nc(N2CCOCC2)c2c(c1C#N)CC(C)(C)OC2 | 527 | -4.1% (inactive) | 47.4% (inactive) | 82.5% | -0.00236 | 0.148 | -1.7 | -11.4% (inactive) | -0.426 (inactive) | 1.5e-05 (inactive) | 0.00771 (inactive) | inactive | 16.6% (inactive)
2 | CN1CCN(Cc2c(O)c(Cl)cc3c(-c4ccccc4)cc(=O)oc23)CC1 | 601 | -8.3% (inactive) | -38.4% (inactive) | 108% | -0.109 | -0.251 | -0.155 | 2.46% (inactive) | -0.232 (inactive) | -2.2e-05 (inactive) | 0.00592 (inactive) | inactive | 10.5% (inactive)
3 | C=CCOC(=O)C1=C(C)NC(SCC(=O)Nc2ccc(C)c(Cl)c2)=C(C#N)C1c1ccco1 (stereo not drawn) | 654 | -12.4% (inactive) | -141% (inactive) | 165% | 0.0936 | -0.359 | 0.4 | 10.1% (inactive) | -0.465 (inactive) | -2.6e-05 (inactive) | 0.00959 (inactive) | inactive | 6.54% (inactive)
4 | O=S(=O)(c1cccc(-c2csc(-c3ccccc3)n2)c1)N1CCOCC1 | 681 | -6% (inactive) | 21.6% (inactive) | 172% | -0.667 | -0.235 | -0.477 | -2.29% (inactive) | -0.452 (inactive) | -5.8e-05 (inactive) | 0.00515 (inactive) | inactive | 25.2% (inactive)
5 | COc1cccc(C2CC(c3ccccc3Cl)n3nc(N)nc3N2)c1 (stereo not drawn) | 399 | -1.4% (inactive) | -136% (inactive) | 131% | 0.0849 | 1.44 | -0.355 | 24.4% (inactive) | -0.464 (inactive) | -7.1e-05 (inactive) | 0.00588 (inactive) | inactive | 29.4% (inactive)
6 | N#Cc1c(N2CCCCC2)nc(N2CCCCC2)c2c1CCN(Cc1ccccc1)C2 | 606 | -3.7% (inactive) | -146% (inactive) | 154% | 0.785 | -0.814 | 0.622 | -4.59% (inactive) | -0.431 (inactive) | -9.2e-05 (inactive) | 0.0046 (inactive) | inactive | 4.47% (inactive)
7 | COCCOC(=O)c1c(C)oc2ccc(OC(=O)COc3c(F)c(F)c(F)c(F)c3F)cc12 | 524 | -3.3% (inactive) | -26.1% (inactive) | 98.8% | -0.212 | -0.943 | 0.127 | -2.09% (inactive) | -0.461 (inactive) | -2.6e-05 (inactive) | 0.0112 (inactive) | inactive | -9.48% (inactive)
8 | COc1ccc(/C(O)=C2/C(=O)C(=O)N(CCCN(C)C)C2c2ccccc2)cc1Cl (stereo not drawn) | 690 | -2% (inactive) | -71.3% (inactive) | 159% | 0.886 | -1.15 | 1.23 | 4.25% (inactive) | -0.452 (inactive) | -6.6e-05 (inactive) | 0.00499 (inactive) | inactive | 20.4% (inactive)
9 | COCCCn1cnc2c(c1=O)c1nc3ccccc3nc1n2CCc1ccccc1 | 607 | -6.7% (inactive) | 10.3% (inactive) | 115% | -3.3 | 0.876 | 0.579 | 1.63% (inactive) | -0.492 (inactive) | -4.8e-05 (inactive) | 0.00438 (inactive) | inactive | 12.1% (inactive)
10 | CCCCc1nc(NCC2CCCO2)c(C#N)c2c1COC(C)(C)C2 (stereo not drawn) | 380 | -5.9% (inactive) | -69.1% (inactive) | 135% | -0.8 | 1.32 | -1.16 | 31.4% (inactive) | -0.509 (inactive) | -7.2e-05 (inactive) | 0.00404 (inactive) | inactive | -8.27% (inactive)
11 | CCOc1ccc(C2CC(c3ccccc3)Nc3nc(N)nn32)cc1 (stereo not drawn) | 364 | -2.2% (inactive) | -80.6% (inactive) | 144% | 1.38 | -1.02 | 0.957 | 11.9% (inactive) | -0.467 (inactive) | -0.000102 (inactive) | 0.00481 (inactive) | inactive | -15.5% (inactive)
12 | O=C1C2ON(c3ccccc3)C(c3cccnc3)C2C(=O)N1c1ccc(Cl)c(Cl)c1 (stereo not drawn) | 666 | -5.7% (inactive) | -61.8% (inactive) | 147% | -0.87 | 0.124 | -0.00603 | -5.62% (inactive) | -0.479 (inactive) | -2.8e-05 (inactive) | 0.00562 (inactive) | inactive | 11.2% (inactive)
13 | CC(NC(=O)NCc1cccnc1)(C(F)(F)F)C(F)(F)F | 708 | -13.6% (inactive) | -45% (inactive) | 138% | -0.926 | 1.23 | 1.47 | -2.09% (inactive) | -0.446 (inactive) | -4.7e-05 (inactive) | 0.00505 (inactive) | inactive | 10.1% (inactive)
14 | CN(C)CCCN1C(=O)C(=O)/C(=C(/O)c2ccccc2)C1c1ccccn1 (stereo not drawn) | 473 | -8.2% (inactive) | -97.3% (inactive) | 158% | 1.03 | -1.2 | 0.352 | 1.04% (inactive) | -0.486 (inactive) | -6.1e-05 (inactive) | 0.00459 (inactive) | inactive | 10.1% (inactive)
15 | O=C(C/C(=N/O)c1ccccc1O)C(F)F | 454 | -0.6% (inactive) | -48.8% (inactive) | 164% | -0.709 | 1.7 | 1.49 | 9.37% (inactive) | -0.451 (inactive) | -2.7e-05 (inactive) | 0.0043 (inactive) | inactive | -1.93% (inactive)
16 | Cn1c(Cl)nc2c1c(=O)n(Cc1cccc(Br)c1)c(=O)n2C | 691 | -8.5% (inactive) | -97.4% (inactive) | 169% | -1.75 | 0.296 | 0.815 | 3.97% (inactive) | -0.507 (inactive) | -1.8e-05 (inactive) | 0.00593 (inactive) | inactive | -10.8% (inactive)
17 | CCCCC(=O)c1c(C)cc(C)[nH]c1=O | 721 | -6.7% (inactive) | -99.5% (inactive) | 191% | 0.203 | 0.876 | 0.0182 | 3.97% (inactive) | -0.482 (inactive) | -7.1e-05 (inactive) | 0.00582 (inactive) | inactive | 0.273% (inactive)
18 | CC(C)OC(=O)CCNc1n[nH]c(=O)[nH]c1=O | 635 | -4.3% (inactive) | -4.4% (inactive) | 119% | 0.648 | 0.239 | 0.621 | -4.27% (inactive) | -0.499 (inactive) | -0.000105 (inactive) | 0.00594 (inactive) | inactive | -8.46% (inactive)
19 | COc1ccc(OC)c(C2/C(=C(/O)c3ccccc3)C(=O)C(=O)N2Cc2ccco2)c1 (stereo not drawn) | 675 | -11.7% (inactive) | -58% (inactive) | 169% | 0.317 | -0.841 | 0.437 | -11.4% (inactive) | -0.522 (inactive) | -2.7e-05 (inactive) | 0.00485 (inactive) | inactive | 5.53% (inactive)
20 | COc1ccc(/C(O)=C2/C(=O)C(=O)N(Cc3ccco3)C2c2cccs2)cc1 (stereo not drawn) | 651 | 89.9% (active) | -68.9% (inactive) | 157% | 1.37 | -0.407 | -1.07 | 3.42% (inactive) | -0.435 (inactive) | -4.8e-05 (inactive) | 0.00532 (inactive) | inactive | 1.62% (inactive)
21 | CC12CN3CC(=O)N4CC5(C)CN(CC(C)(C4)C5=O)C(=O)CN(C1)CC(C)(C3)C2=O | 523 | -11.2% (inactive) | -128% (inactive) | 144% | 0.984 | -0.638 | -0.379 | 1.42% (inactive) | -0.485 (inactive) | -0.000104 (inactive) | 0.00461 (inactive) | inactive | 6.7% (inactive)
22 | CC1(C)Cc2c(C#N)c(SCCOc3ccccc3)nc(N3CCOCC3)c2CO1 | 387 | -7.4% (inactive) | -56.3% (inactive) | 82.1% | -1.25 | 1.29 | 1.84 | 5.42% (inactive) | -0.415 (inactive) | -3.7e-05 (inactive) | 0.00791 (inactive) | inactive | 25.7% (inactive)
23 | Cc1nc(=O)c(-c2ccccc2)c(C)n1-c1ccc(S(N)(=O)=O)cc1 | 568 | -4.9% (inactive) | -74.8% (inactive) | 154% | 0.3 | 0.245 | 1.29 | 7.93% (inactive) | -0.406 (inactive) | -4.5e-05 (inactive) | 0.00537 (inactive) | inactive | -8.67% (inactive)
24 | Cn1c(=O)c2c(nc(NCc3ccco3)n2CCc2ccccc2)n(C)c1=O | 605 | 6% (inactive) | -74.4% (inactive) | 121% | -0.322 | -0.952 | 1.19 | 1.98% (inactive) | -0.524 (inactive) | -6e-05 (inactive) | 0.00721 (inactive) | inactive | 33.1% (inactive)
25 | N#Cc1c2c(c(-c3ccccc3)[nH]c1=O)CCCC2 | 580 | -9.4% (inactive) | -88.6% (inactive) | 140% | -0.665 | -0.156 | -4.21 | 16.5% (inactive) | -0.377 (inactive) | -0.000105 (inactive) | 0.00448 (inactive) | inactive | -4.11% (inactive)
26 | Cc1ccc(S(=O)(=O)N(CC(O)CN(C)C)c2ccccc2)cc1 (stereo not drawn) | 534 | -13.1% (inactive) | -98.3% (inactive) | 180% | 0.563 | -0.408 | -0.341 | -6.59% (inactive) | -0.412 (inactive) | -7e-05 (inactive) | 0.00541 (inactive) | inactive | 2.93% (inactive)
